Screens deposited in PubChem by several laboratories.
Hits are enriched below; roughly 1.6% of the tested compounds scored in any of these assays.
PHOSPHO1 inh: PHOSPHO1 (human) inhibition. recombinant PHOSPHO1, absorbance phosphatase assay. inhibition, % at 13.3 µM. 290,000 compounds, 1.1% hits. Q8TCT1. AID 1565; in the data active = inhibition above about 60%
NCF1 inh: inhibitors of human p47phox binding; p47phox/p22phox peptide binding, fluorescence polarization, 2 h; AID 1274; inhibition, % at 24.7 µM; 220,000 compounds, 0.53% hits;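 active = inhibition above about 30%, limit read from the data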;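 note: 0% = p47phox with labelled peptide and 100% = labelled peptide alone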
ABCB1 block: blocks JC-1 efflux by human ABCB1 transporter; P08183; CCRF-Adr cells, flow cytometry; inhibition, % at 6.6 µM; 190,000 compounds, 0.067% hits; AID 1326; in the data active = inhibition above about 40%;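 note: 0% = vehicle and 100% = reference inhibitor; higher value means more JC-1 retained so stronger ABCB1 efflux block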
HSV augment: increases HSV replication in cells; HSV replication augmentation in cells, fold increase; maximum fold increase; 220,000 compounds, 0.005% hits; AID 1956; in the data active = maximum fold increase above about 1.5; tested in PC3 cells
PKD1 kinase inh: inhibitors of human PKD1 kinase; inhibition, % (test concentration not listed); 200,000 compounds, 0.056% hits; PKD1 kinase fluorescence polarization assay; Q15139; in the data active = inhibition above about 50%
ABCG2 inh: blocks JC-1 efflux by human ABCG2 transporter | Q9UNQ0 | IgMXP3 cells, flow cytometry | inhibition, % at 6.6 µM | 190,000 compounds, 0.1% hits;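 active = inhibition above 80%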;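 note: 0% = DMSO and 100% = nicardipine control wells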
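Assay system – ABCG2 IgMXP3 and barcoded ABCB1 CCRF-Adr cell mix · Input – 3 million cells/mL in well · Reagent – JC-1 fluorescent substrate · Compound – single test compound dose, 6.6 µM final · Timing – 10 min exposure at 25 °C with rotation, no wash · Detection – flow cytometry of retained JC-1 fluorescence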
Active calls of the source: *.

Results for CCOC(=O)c1c(CSC(=N)N)n(-c2ccccc2)c2cc(Br)c(OC(C)=O)cc12 ?
PHOSPHO1 inh: 27.7; NCF1 inh: -4.1; HSV augment: inactive

How did CCn1cc(C(=O)NCCC(C)C)c(=O)c2cc(F)c(N3CCN(C(=O)c4ccco4)CC3)cc21 do in these assays?
PHOSPHO1 inh: 43.5

What do the screens show for `Cn1cnnc1SCc1ccc(-c2ccc(Br)cc2)o1`?
PHOSPHO1 inh: 84.6*; NCF1 inh: -18.5; ABCB1 block: 0.0; HSV augment: inactive; PKD1 kinase inh: -7.2; ABCG2 inh: 0.8

Results for COc1ccc(CCNC(=O)CCNC(=O)c2ccco2)cc1OC ?
PHOSPHO1 inh: 13.0

Results for CCc1cc2c(=O)nc3n(c2s1)Cc1ccccc1/C3=C(/O)c1ccc(F)cc1 ?
PHOSPHO1 inh: 36.7; NCF1 inh: -19.8; ABCB1 block: 1.6; PKD1 kinase inh: -0.6; ABCG2 inh: 5.4

How did Cc1ccc(CN(C(=O)COc2ccc(Br)cc2)C2CCS(=O)(=O)C2)o1 (stereo not drawn) do in these assays?
PHOSPHO1 inh: 18.4

What do the screens show for `O=C(NCCc1ccc2c(c1)OCO2)C1CCN(S(=O)(=O)c2ccc(Cl)cc2)CC1`?
PHOSPHO1 inh: 6.2; NCF1 inh: -0.8; ABCB1 block: 0.4; HSV augment: inactive; PKD1 kinase inh: -5.2; ABCG2 inh: 2.4

What do the screens show for `Nc1ccc(Nc2nc(-c3ccncc3)cs2)cc1`?
PHOSPHO1 inh: 80.9*; NCF1 inh: -9.9; ABCB1 block: -0.4; HSV augment: inactive; PKD1 kinase inh: -3.6; ABCG2 inh: -1.8

What do the screens show for `O=c1c2cccc(Cl)c2nc2n1Cc1ccccc1-2`?
PHOSPHO1 inh: 81.3*; NCF1 inh: 5.4; HSV augment: inactive

How did COc1ccccc1OCC(=O)Nc1nnc(-c2ccco2)s1 do in these assays?
PHOSPHO1 inh: 74.5*; NCF1 inh: -12.7; ABCB1 block: 0.1; HSV augment: inactive; PKD1 kinase inh: -7.8; ABCG2 inh: 1.1

How did CC(=O)C1=NN(c2ccccc2)C(c2cccs2)N1c1ccccc1 (stereo not drawn) do in these assays?
PHOSPHO1 inh: -4.2; NCF1 inh: -7.8; ABCB1 block: 0.1; HSV augment: 1.53*; PKD1 kinase inh: -2.1; ABCG2 inh: 0.3

Results for CCn1c(-c2csc(-c3ccc(Cl)cc3)n2)n[nH]c1=S ?
PHOSPHO1 inh: 83.2*; NCF1 inh: -0.7; ABCB1 block: -0.1; PKD1 kinase inh: 1.7; ABCG2 inh: 0.2

What do the screens show for `COc1cc(/C=C2\SC(=S)N(Nc3ncc(C(F)(F)F)cc3Cl)C2=O)ccc1O`?
PHOSPHO1 inh: 73.1*; NCF1 inh: -175.8; ABCB1 block: 2.1; HSV augment: inconclusive; PKD1 kinase inh: 0.3; ABCG2 inh: 2.5

How did CS(=O)(=O)N(CC(=O)Nc1cccnc1)c1ccc2c(c1)OCO2 do in these assays?
PHOSPHO1 inh: 0.1; NCF1 inh: -2.0; ABCB1 block: 0.2; HSV augment: inactive; PKD1 kinase inh: -11.5; ABCG2 inh: 1.0

What do the screens show for `Cc1ccc(NC(=O)c2c(-c3ccccc3)noc2C)nc1`?
PHOSPHO1 inh: -5.1; NCF1 inh: 5.5; ABCB1 block: 0.2; HSV augment: inactive; PKD1 kinase inh: -10.2; ABCG2 inh: 2.9

What do the screens show for `O=C(O)c1cc(-c2ccccc2)n(-c2ccc(Cl)cc2)n1`?
PHOSPHO1 inh: 31.7; NCF1 inh: -11.1; ABCB1 block: 0.1; HSV augment: inactive; PKD1 kinase inh: -0.3; ABCG2 inh: 4.0

What do the screens show for `O=C1CC(c2ccccc2)Sc2nc3ccccc3n21` (stereo not drawn)?
PHOSPHO1 inh: 16.2; NCF1 inh: 1.2; ABCB1 block: 0.0; HSV augment: inactive; PKD1 kinase inh: -2.1; ABCG2 inh: 1.3

Results for CC(=O)Oc1ccc2c(C)cc(=O)oc2c1 ?
PHOSPHO1 inh: 9.1; NCF1 inh: -2.5; ABCB1 block: 4.3; HSV augment: inactive; PKD1 kinase inh: 3.4; ABCG2 inh: 9.1

What do the screens show for `Cc1ccc(C)c(-n2c(-c3ccc4c(c3)OCO4)n[nH]c2=S)c1`?
PHOSPHO1 inh: 96.2*; NCF1 inh: -7.5; ABCB1 block: -0.2; HSV augment: inactive; PKD1 kinase inh: 9.7; ABCG2 inh: -0.4

Results for Cc1c(Cl)ccc2c(C(=O)Nc3cc(C(C)(C)C)on3)cc(-c3ccccn3)nc12 ?
PHOSPHO1 inh: -14.2

Results for CCOC(=O)N1CCN(C(=O)CS(=O)(=O)c2cn(Cc3ccccc3C)c3ccccc23)CC1 ?
PHOSPHO1 inh: -8.3; NCF1 inh: -5.3; ABCB1 block: 1.7; HSV augment: inactive; PKD1 kinase inh: 7.0; ABCG2 inh: 0.3

Results for Cc1cc2cc3c(=O)[nH]c(=O)[nH]c3nc2cc1C ?
PHOSPHO1 inh: 42.1; NCF1 inh: 150.7*; HSV augment: inactive

Results for Cc1nn(-c2ccc(N3CCOCC3)nn2)c(C)c1CCC(=O)NCc1ccc(F)cc1 ?
PHOSPHO1 inh: 31.9

Results for O=C(Cc1cccs1)NNC(=S)NCc1ccc(Cl)cc1 ?
PHOSPHO1 inh: 100.4*; NCF1 inh: -5.0; ABCB1 block: 0.1; HSV augment: inactive; PKD1 kinase inh: 1.7; ABCG2 inh: 0.1

Results for CN(C)c1ccc(C(c2ccc(N(C)C)cc2)c2ccc([N+](=O)[O-])cc2)cc1 ?
PHOSPHO1 inh: 23.9; NCF1 inh: 37.5*; HSV augment: inactive

What do the screens show for `CCC(=O)N1CC2(CC(c3cccc([N+](=O)[O-])c3)=NO2)C[C@H]1C(=O)NCC(N)=O` (stereo partly drawn)?
PHOSPHO1 inh: 3.4; NCF1 inh: 35.2*; ABCB1 block: 0.4; HSV augment: inactive; PKD1 kinase inh: -3.5; ABCG2 inh: 0.9

How did COC(=O)c1ccc(C(=O)OC)c(NC(=O)CSc2cccc[n+]2[O-])c1 do in these assays?
PHOSPHO1 inh: 86.9*; NCF1 inh: -4.3; ABCB1 block: -5.8; HSV augment: inactive; PKD1 kinase inh: 1.1; ABCG2 inh: -1.4

How did CCOC(=O)c1c(C)nc(C)c(C(=O)OCC)c1-c1cccc(N)c1 do in these assays?
PHOSPHO1 inh: 60.0*; NCF1 inh: -3.8; ABCB1 block: 1.0; HSV augment: inactive; PKD1 kinase inh: -0.7; ABCG2 inh: 8.7

Results for COc1ccc(S(=O)(=O)N2CCC(C(=O)NCCc3ccc4c(c3)OCO4)CC2)cc1 ?
PHOSPHO1 inh: -2.2; NCF1 inh: 42.0*; ABCB1 block: -1.9; HSV augment: inactive; PKD1 kinase inh: -5.4; ABCG2 inh: -0.9

Results for Cc1ccc(S(=O)(=O)/N=C2\C=C(Nc3cccc(C(=O)O)c3)C(=O)c3ccccc32)c(C)c1 ?
PHOSPHO1 inh: 32.0

Results for O=C(Nn1c(O)c(C=C2N=c3ccccc3=N2)sc1=S)c1ccccc1Cl ?
PHOSPHO1 inh: 79.4*; NCF1 inh: -45.0; ABCB1 block: -1.1; HSV augment: inactive; PKD1 kinase inh: -0.1; ABCG2 inh: 2.0
